Test results: ChEMBL document CHEMBL1142292, “Synthesis and biological activity of novel peptide mimetics as melanocortin receptor agonists” (Bioorg Med Chem Lett, 2008)

Experiments:
Melanocortin receptor 3 [1] = target: T1, Melanocortin receptor 3 (Homo sapiens, UniProt P41968); assay: Displacement of europium labeled NDP-alpha-MSH from human MC3 receptor expressed in HEK293 cells; assay type: cell-based
Summary of the method: (§1)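 HEK293 cells stably transfected with each human receptor subtype; competing unlabeled ligands displace a constant concentration of europium-labeled NDP-α-MSH, read by time-resolved fluorometry; IC50 and Ki calculated.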

[2] = target: T2, Melanocyte-stimulating hormone receptor (Homo sapiens, UniProt Q01726); assay: Agonist activity at human MC1 receptor expressed in HEK293 cells; assay type: functional, cell-based
T2 sequence (Q01726 whole entry): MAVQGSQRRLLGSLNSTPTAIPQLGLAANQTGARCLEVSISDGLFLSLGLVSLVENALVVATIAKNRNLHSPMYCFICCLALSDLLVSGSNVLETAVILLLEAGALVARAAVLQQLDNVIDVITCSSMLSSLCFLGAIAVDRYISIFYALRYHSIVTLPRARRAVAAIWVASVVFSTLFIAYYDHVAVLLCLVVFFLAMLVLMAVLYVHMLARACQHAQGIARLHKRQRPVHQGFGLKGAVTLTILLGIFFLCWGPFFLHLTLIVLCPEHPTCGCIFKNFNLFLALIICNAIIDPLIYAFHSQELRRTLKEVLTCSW
Summary of the method: (§2)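 HEK293 cells stably transfected with the receptor subtype and a CRE-luciferase reporter; cells assayed in 96-well format for luciferase activity. Response expressed as percent of maximal activity (Emax) of NDP-MSH (MT-I) reference agonist.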

Melanocortin receptor 4 [3] = target: T3, Melanocortin receptor 4 (Homo sapiens, UniProt P32245); assay: Agonist activity at human MC4 receptor expressed in HEK293 cells; assay type: functional, cell-based; summary of the method: as §2
T3 sequence (P32245 whole entry): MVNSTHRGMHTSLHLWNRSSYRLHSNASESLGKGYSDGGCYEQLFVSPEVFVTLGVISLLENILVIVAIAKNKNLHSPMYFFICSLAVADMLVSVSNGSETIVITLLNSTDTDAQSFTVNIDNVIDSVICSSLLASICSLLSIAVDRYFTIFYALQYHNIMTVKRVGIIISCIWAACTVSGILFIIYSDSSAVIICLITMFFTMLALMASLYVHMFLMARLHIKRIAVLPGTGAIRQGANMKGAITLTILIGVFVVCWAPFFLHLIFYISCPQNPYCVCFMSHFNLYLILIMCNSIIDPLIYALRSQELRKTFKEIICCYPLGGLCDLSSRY

[4] = target: T2, Melanocyte-stimulating hormone receptor; assay: Displacement of europium labeled NDP-alpha-MSH from human MC1 receptor expressed in HEK293 cells; assay type: cell-based; summary of the method: as §1
Melanocortin receptor 4 [5] = target: T3, Melanocortin receptor 4; assay: Displacement of europium labeled NDP-alpha-MSH from human MC4 receptor expressed in HEK293 cells; assay type: cell-based; summary of the method: as §1
Melanocortin receptor 3 [6] = target: T1, Melanocortin receptor 3; assay: Agonist activity at human MC3 receptor expressed in HEK293 cells; assay type: functional, cell-based; summary of the method: as §2

T1 sequence (P41968 whole entry): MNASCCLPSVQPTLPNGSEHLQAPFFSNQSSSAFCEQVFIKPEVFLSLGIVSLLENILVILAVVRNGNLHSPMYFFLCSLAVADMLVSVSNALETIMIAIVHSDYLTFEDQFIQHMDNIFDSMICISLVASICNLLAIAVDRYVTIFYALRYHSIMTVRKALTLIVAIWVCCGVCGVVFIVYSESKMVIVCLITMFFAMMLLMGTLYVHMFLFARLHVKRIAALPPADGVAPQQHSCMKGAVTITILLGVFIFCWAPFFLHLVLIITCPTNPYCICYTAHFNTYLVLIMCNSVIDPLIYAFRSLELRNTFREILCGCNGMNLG

SMILES	Ki (Melanocortin receptor 3 [1])	EC50 [2]	EC50 (Melanocortin receptor 4 [3])	Ki [4]	Ki (Melanocortin receptor 4 [5])	EC50 (Melanocortin receptor 3 [6])
NC(N)=NCCC[C@@H](CN1CCCCC1)NC(=O)[C@H](N)Cc1ccc(F)cc1	> 100 µM	> 50 µM	> 100 µM	> 100 µM	> 100 µM	> 100 µM
N=C(N)NCCC[C@H](CC1CCCCC1)NC(=O)[C@H](N)Cc1ccc(F)cc1	9.1 µM	> 25 µM	> 50 µM	–	6.7 µM	> 15 µM
NC(N)=NCCC[C@H](Cc1ccccc1)NC(=O)[C@H](N)Cc1ccc(F)cc1	3.5 µM	–	> 100 µM	> 25 µM	4.2 µM	> 100 µM
N[C@H](Cc1ccc(Cl)cc1)C(=O)N1CCC(Cn2cncn2)(C2CCCCC2)CC1	2.3 µM	2 µM	0.016 µM	> 10 µM	0.023 µM	0.23 µM

The next lines start with the values.

Ki (Melanocortin receptor 3 [1])	EC50 [2]	EC50 (Melanocortin receptor 4 [3])	Ki [4]	Ki (Melanocortin receptor 4 [5])	EC50 (Melanocortin receptor 3 [6])	SMILES
> 100 µM	> 50 µM	> 50 µM	> 100 µM	> 25 µM	> 25 µM	N=C(N)NCCC[C@H](NC(=O)[C@H](N)Cc1ccc(F)cc1)C(=O)N1CCCCC1
4.5 µM	> 25 µM	> 25 µM	> 25 µM	> 50 µM	> 50 µM	N[C@H](Cc1ccc(F)cc1)C(=O)NCCC(Cn1cncn1)C1CCCCC1 (some centres undefined)
